Shown are actives, neighbours in structure and some others; about 2.1% of the full set was active somewhere.
CCR6 antagonist: antagonists of human CCR6 receptor; P51684; CHO-K1 CCR6 PathHunter beta-arrestin, luminescence, CCL20-stimulated; inhibition, % at 20 µM; 340,000 compounds, 0.49% hits;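 active means compounds whose inhibition of the agonist-driven luminescence signal at 20 µM reaches about 50%, limit read from the data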;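 further: cells stimulated with CCL20 at 14 nM final; plate controls were DMSO with CCL20 for no effect and DMSO without agonist for full effect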
Target sequence (P51684 whole entry, looked up): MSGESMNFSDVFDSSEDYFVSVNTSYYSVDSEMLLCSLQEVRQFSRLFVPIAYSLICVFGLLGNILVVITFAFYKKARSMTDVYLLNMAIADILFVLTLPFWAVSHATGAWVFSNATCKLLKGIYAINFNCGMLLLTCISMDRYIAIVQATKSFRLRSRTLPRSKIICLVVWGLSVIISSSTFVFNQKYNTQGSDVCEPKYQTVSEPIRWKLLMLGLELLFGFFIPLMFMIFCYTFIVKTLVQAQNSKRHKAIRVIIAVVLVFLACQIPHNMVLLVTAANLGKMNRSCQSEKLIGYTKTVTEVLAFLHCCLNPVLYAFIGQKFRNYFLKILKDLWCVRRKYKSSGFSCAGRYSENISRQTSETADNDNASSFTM
EBI2 antag: antagonists of human EBI2 receptor. P32249. EBI2 beta-arrestin recruitment, luminescence, 7a,25-OHC stimulated. inhibition, % at 5 µM. 360,000 compounds, 0.81% hits; in the data active means inhibition above about 38%;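 further: enzyme fragment complementation signal reports receptor beta-arrestin coupling in cells; 0% = agonist plus DMSO wells and 100% = wells without agonist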
CXCR6 block: CXCR6 (human) receptor inhibition | 360,000 compounds, 0.36% hits | inhibition, % at 20 µM | O00574 | CHO-K1 PathHunter CXCR6 beta-arrestin, luminescence; in the data active means inhibition above about 34%, passing the limit was not always enough;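 further: antagonist mode with CXCL16 agonist at 10 nM final; 0% = 10 nM CXCL16 with DMSO and 100% = unstimulated wells without agonist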
Target sequence (O00574 whole entry, looked up): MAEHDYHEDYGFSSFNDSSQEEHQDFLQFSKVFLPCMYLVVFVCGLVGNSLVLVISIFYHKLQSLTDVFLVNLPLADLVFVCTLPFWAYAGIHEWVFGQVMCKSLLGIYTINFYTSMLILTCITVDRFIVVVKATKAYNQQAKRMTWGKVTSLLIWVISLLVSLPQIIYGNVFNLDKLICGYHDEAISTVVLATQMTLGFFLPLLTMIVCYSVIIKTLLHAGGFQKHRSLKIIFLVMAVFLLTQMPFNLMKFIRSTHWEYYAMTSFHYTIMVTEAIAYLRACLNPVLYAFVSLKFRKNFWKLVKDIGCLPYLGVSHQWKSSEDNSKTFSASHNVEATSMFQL
m5-HT2A agonist: activates the mouse 5-HT2A serotonin receptor. P35363. CHO-K1 mHTR2A beta-arrestin complementation, luminescence; percent of 30 µM serotonin response. activation, % at 7.6 µM. 360,000 compounds, 0.66% hits;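 active means activation above a run cutoff, the mean activation of all tested compounds plus 3 SD, cut at about 14% in these data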;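 further: 0% = plate median of compound wells and 100% = 30 µM serotonin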
APJ ag: APJ receptor agonism; P35414; CHO-K1 APJ PathHunter beta-arrestin, luminescence; 0% DMSO wells, 100% apelin; activation, % at 20 µM; 330,000 compounds, 0.11% hits;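 active means activation more than six SD over the plate average, tested at 20 µM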;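 further: 0% = DMSO alone and 100% = apelin-13 at 10 nM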
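Test system: CHO-K1 APJ beta-arrestin complementation cell line | Compound: Single test compound dose, 20 µM final, 1% DMSO | Incubation: Compound 90 min 25 °C, reagent 1 h | Measured by: beta-gal luminescence | Read-out basis: APJ–arrestin association signal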
APJ antagonist: blocks the human apelin receptor APJ | AID 2521 | P35414 | 330,000 compounds, 0.32% hits | CHO-K1 APJ beta-arrestin complementation, luminescence | inhibition, % at 20 µM;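 active means inhibition above about 40% at 20 µM, limit read from the data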;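 further: cells challenged with 10 nM apelin-13 agonist together with compound; plate controls were apelin-13 plus DMSO wells for no effect and DMSO wells lacking apelin-13 for full effect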
Numbers without * were called inactive.

Results for CCOC(=O)c1ccc(N=c2sc(C(=O)OC)cc(=O)n2Cc2ccc3c(c2)OCO3)cc1 ?
CCR6 antagonist: 9.9; EBI2 antag: 72.7*; CXCR6 block: 4.9; m5-HT2A agonist: -2.5; APJ ag: -5.5; APJ antagonist: 15.3

Results for COC(=O)C1CCN(C(=O)C2CCN(C(=O)[C@H](C)NS(=O)(=O)c3ccc(C)cc3)CC2)CC1 ?
CCR6 antagonist: -11.1; EBI2 antag: -5.4; CXCR6 block: 0.3; m5-HT2A agonist: -2.0; APJ ag: -3.4; APJ antagonist: 21.8

Results for CCC(c1nnnn1-c1ccc2c(c1)OCCO2)N1CCN(CCN2CCOCC2)CC1 (stereo not given) ?
EBI2 antag: -6.4; CXCR6 block: -7.7; m5-HT2A agonist: 0.7

How did O=C(NC(=S)Nc1ccc2oc(-c3cccnc3)nc2c1)c1cccc(Cl)c1 do in these assays?
CCR6 antagonist: 53.9*; EBI2 antag: 16.5; CXCR6 block: 32.0; m5-HT2A agonist: -5.5; APJ ag: -0.2; APJ antagonist: 20.5

How did COc1cc(/C=C/c2cc(OC(C)=O)c3ccccc3n2)c(OC(C)=O)c([N+](=O)[O-])c1 do in these assays?
CCR6 antagonist: 63.0*; EBI2 antag: 14.8; CXCR6 block: 31.1; m5-HT2A agonist: 5.8; APJ ag: -6.9; APJ antagonist: 39.4

What do the screens show for `CNC[C@@H](Cc1ccccc1)NC[C@@H](CC1CCCCC1)NCCCc1ccccc1`?
CCR6 antagonist: 41.5; EBI2 antag: -26.7; CXCR6 block: -3.5; m5-HT2A agonist: 0.1; APJ ag: 8.8; APJ antagonist: 32.5

How did CCOc1ccc(/C=C2\SC(N3CCc4ccccc4C3)=NC2=O)cc1 do in these assays?
CCR6 antagonist: -3.1; EBI2 antag: 65.1*; CXCR6 block: 13.8; m5-HT2A agonist: -0.4; APJ ag: -0.7; APJ antagonist: 15.3

Results for ON1C2CCCCC2N(O)C1c1c(F)c(F)c(F)c(F)c1F (stereo not given) ?
CCR6 antagonist: 52.7*; EBI2 antag: -1.4; CXCR6 block: 17.5; m5-HT2A agonist: 0.6; APJ ag: -11.9; APJ antagonist: 30.4

Results for COC(=O)/C(=C(/F)Sc1cc(C)c(O)c(C)c1)C(F)(F)F ?
CCR6 antagonist: 7.8; EBI2 antag: -5.0; CXCR6 block: 1.0; m5-HT2A agonist: 16.0*; APJ ag: -6.1; APJ antagonist: -4.0

What do the screens show for `COCCCn1c(SCc2cccc(C(F)(F)F)c2)nc2cc(OC)c(OC)cc2c1=N`?
CCR6 antagonist: 16.6; EBI2 antag: 57.0*; CXCR6 block: 1.7; m5-HT2A agonist: -4.3; APJ ag: -1.3; APJ antagonist: 12.9

How did NC(=S)N/N=C/c1ccc(C23CC4CC(CC(C4)C2)C3)cc1 do in these assays?
CCR6 antagonist: 65.5*; APJ ag: -5.8; APJ antagonist: 29.1

Results for O=C(O)CSc1nc(C(F)(F)F)cc(=O)n1-c1ccccc1 ?
CCR6 antagonist: -3.0; EBI2 antag: 0.0; CXCR6 block: -2.9; m5-HT2A agonist: 17.0*; APJ ag: -3.2; APJ antagonist: 3.6

How did Cc1nnc(SCCC(=O)Nc2ccc(Cl)cc2)o1 do in these assays?
CCR6 antagonist: 12.6; EBI2 antag: -6.5; CXCR6 block: 3.3; m5-HT2A agonist: 0.8; APJ ag: -0.5; APJ antagonist: -0.4

What do the screens show for `Cc1ccc(-c2csc3nc4c5ccccc5c(NCCCN5CCOCC5)nn4c(=O)c23)cc1`?
APJ ag: -2.3; APJ antagonist: 11.9

What do the screens show for `CCN1CCN(C(=O)/C=C/c2ccc(OC)c(OC)c2)CC1`?
CCR6 antagonist: 4.5; EBI2 antag: -0.8; CXCR6 block: 0.1; m5-HT2A agonist: -4.2; APJ ag: 0.6; APJ antagonist: -20.5

Results for CCCCNC(=O)COC(=O)CCC(=O)c1cccs1 ?
CCR6 antagonist: 9.4; EBI2 antag: 1.3; CXCR6 block: 7.7; m5-HT2A agonist: 4.2; APJ ag: -2.9; APJ antagonist: 3.8

Results for O=C(NC1CCCC1)C(c1cccnc1)N(C(=O)c1csnn1)c1ccccc1 (stereo not given) ?
CCR6 antagonist: 11.2; EBI2 antag: 0.5; CXCR6 block: 2.0; m5-HT2A agonist: -6.6; APJ ag: -0.9; APJ antagonist: -3.7

Results for Cc1ccccc1-c1nc(NCC2CC2)nc2ccsc12 ?
EBI2 antag: 1.5; CXCR6 block: 4.5; m5-HT2A agonist: 0.4

What do the screens show for `CCCC(=O)N1CCC1(C)C(=O)NS(=O)(=O)c1ccc(C)cc1` (stereo not given)?
EBI2 antag: -0.6; CXCR6 block: -6.5; m5-HT2A agonist: 4.6

What do the screens show for `Cc1ccc(/C=C2\SC(N3CCCCC3)=NC2=O)cc1`?
CCR6 antagonist: 3.3; EBI2 antag: 80.7*; CXCR6 block: 12.1; m5-HT2A agonist: 0.8; APJ ag: 2.6; APJ antagonist: 1.7

How did COc1ccc(N=C2S/C(=C\c3ccc(Cl)c([N+](=O)[O-])c3)C(=O)N2CCN(C)C)cc1 do in these assays?
CCR6 antagonist: 24.7; EBI2 antag: 62.3*; CXCR6 block: 17.3; m5-HT2A agonist: -6.7; APJ ag: -0.1; APJ antagonist: 18.9

How did O=C(Cn1ccc2ccccc2c1=O)Nc1ccc2c(c1)OCO2 do in these assays?
CCR6 antagonist: 69.1*; EBI2 antag: -8.2; CXCR6 block: -6.2; m5-HT2A agonist: -4.5; APJ ag: -5.2; APJ antagonist: -4.8

What do the screens show for `O=C1CCc2cc(NS(=O)(=O)c3ccc([N+](=O)[O-])cc3)cc3c2N1CC3`?
CCR6 antagonist: -4.7; EBI2 antag: 0.8; CXCR6 block: -7.8; m5-HT2A agonist: 2.9; APJ ag: 14.1; APJ antagonist: -97.2

How did CCN(C[C@H]1N[C@@](C)(C(=O)OC)[C@H]2C(=O)N(Cc3ccccc3)C(=O)[C@@H]12)S(=O)(=O)c1ccc(C)cc1 do in these assays?
CCR6 antagonist: -2.9; EBI2 antag: 0.8; CXCR6 block: -4.9; m5-HT2A agonist: -1.9; APJ ag: -3.5; APJ antagonist: 9.9

What do the screens show for `CO/N=C(\C(=O)N[C@@H]1C(=O)N2C(C(=O)O)=C(COC(N)=O)CS[C@H]12)c1ccco1`?
CCR6 antagonist: -0.4; EBI2 antag: 2.1; CXCR6 block: 4.3; m5-HT2A agonist: 14.6*; APJ ag: -5.8; APJ antagonist: 10.4

How did COC(CNC(=O)c1cc(C(=O)c2c(-c3c(Cl)cccc3Cl)noc2C)c[nH]1)OC do in these assays?
CCR6 antagonist: 23.2; EBI2 antag: 5.2; CXCR6 block: 70.6*; m5-HT2A agonist: -8.7; APJ ag: 3.2; APJ antagonist: -5.7

What do the screens show for `COC1CCN(C(=O)C2CCC(=O)N(C3CCCCCC3)C2)CC1` (stereo not given)?
CCR6 antagonist: 15.6; EBI2 antag: -3.0; CXCR6 block: 0.3; m5-HT2A agonist: -3.2; APJ ag: -0.3; APJ antagonist: 10.3

How did CN1CCN(C(=O)/C=C/c2ccc([N+](=O)[O-])cc2)CC1 do in these assays?
CCR6 antagonist: 10.1; EBI2 antag: 22.3; CXCR6 block: -1.6; m5-HT2A agonist: -0.4; APJ ag: -0.2; APJ antagonist: -4.9
